Assay outcomes from PubChem.
A selection: hits, their analogues and other compounds. The true share with any hit is near 1.8%.
SKN-1 inh = C. elegans SKN-1 inhibition; C. elegans VP596 Pgst-4::GFP/RFP ratio, acrylamide-induced, 24 h; inhibition, % at 21.8 µM; 0.49% of 360,000 active;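 active means interference check ratio from 0.5 to 1.5 plus GFP to RFP signal ratio inhibition reaching or exceeding a fixed threshold, cut at about 30% in these data, passing the limit was not always enough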
eIF4H inh = inhibitors of RNA binding by human eIF4H; eIF4H fluorescence polarization binding assay; inhibition, % at 35 µM; 0.94% of 290,000 active;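 further: calls also rest on retests at 20 µM and on dose response follow-up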
PABP1 MLLE inh = blocks PAM2 peptide binding to the PABP1 MLLE domain; inhibition, % at 20 µM; 0.36% of 360,000 active; P11940; GST-MLLE / FITC-PAM2 fluorescence polarization; in the data active means inhibition above about 35%, passing the limit was not always enough
Target sequence (P11940 whole entry, looked up, the tested form may be a part): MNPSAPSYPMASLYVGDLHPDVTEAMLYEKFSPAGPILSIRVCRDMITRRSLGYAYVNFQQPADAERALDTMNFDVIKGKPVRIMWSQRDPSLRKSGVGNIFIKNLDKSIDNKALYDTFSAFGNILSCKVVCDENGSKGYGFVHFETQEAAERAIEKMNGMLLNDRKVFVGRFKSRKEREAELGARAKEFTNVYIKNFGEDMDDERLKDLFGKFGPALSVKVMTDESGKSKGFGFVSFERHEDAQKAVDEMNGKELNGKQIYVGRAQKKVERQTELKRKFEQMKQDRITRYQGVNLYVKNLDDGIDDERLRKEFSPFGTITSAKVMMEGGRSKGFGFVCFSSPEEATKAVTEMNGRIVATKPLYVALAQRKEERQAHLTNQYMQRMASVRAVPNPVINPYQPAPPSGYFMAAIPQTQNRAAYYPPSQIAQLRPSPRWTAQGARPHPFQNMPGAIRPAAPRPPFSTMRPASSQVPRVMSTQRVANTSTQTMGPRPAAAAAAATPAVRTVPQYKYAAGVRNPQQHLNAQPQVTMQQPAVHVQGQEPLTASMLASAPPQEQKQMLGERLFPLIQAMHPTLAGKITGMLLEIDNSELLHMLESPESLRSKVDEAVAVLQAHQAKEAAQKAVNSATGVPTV
MT1-MMP act inh = inhibitors of human MT1-MMP activation; P50281; HT1080 RFP-PRO-GFP cells, GFP/RFP ratio fluorescence, overnight; percent of plate control window, DMSO zero; GFP/RFP ratio change, % at 20 µM; 0.061% of 360,000 active; AID 651647;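 active means GFP/RFP ratio change of at least 30% with cell ATP level not reduced by more than half and red fluorescence within 50% of control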
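Compound: 20 µM single dose, 1% DMSO / System: HT1080 RFP-PRO-GFP cells / Controls: DMSO and RFP-L50D-GFP cell wells / Read-out basis: GFP/RFP fluorescence ratio / Schedule: overnight compound exposure at 37 °C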
PABP polyA inh = blocks human PABP binding to poly(A) RNA | P11940 | fluorescence polarization | calls only at 35 µM | 1% of 290,000 active;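 further: calls also rest on retests at 20 µM and on dose response follow-up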
Of the large screens only hits and unclear results are named; the others gave an inactive call. Unless noted, how the calls were made is not given here.

CCOc1ccc(Nc2ccc([N+](=O)[O-])c3nonc23)cc1	SKN-1 inh 36.7
COc1ccc(NC(=O)CN2CCN(C(=O)N3CCOCC3)CC2)cc1	none
CCOC(=O)c1[nH]c(=S)[nH]c1C	none (no result: eIF4H inh, PABP polyA inh)
COC(=O)c1cc2n3ccccc3c(C)c(-c3ccccc3)c-2c1C(=O)OC	eIF4H inh 130, PABP1 MLLE inh 47, PABP polyA inh active
C[C@@H]1CN([C@H](C)CO)S(=O)(=O)c2ccc(Br)cc2O[C@H]1CN(C)C(=O)C1CCCCC1	none (no result: eIF4H inh, PABP polyA inh)
O=C1COc2ccccc2C(c2nc3ccccc3[nH]2)N1C1CC1 (stereo unspecified)	none (no result: eIF4H inh, PABP1 MLLE inh, PABP polyA inh)
OC[C@@H]1CN(Cc2ccc(-c3ccccc3)cc2)C[C@H](n2cnc3c(N4CCCC4)ncnc32)O1	none (no result: eIF4H inh, PABP polyA inh)
CCOC(=O)C1=CCC(c2ccccc2)N(S(=O)(=O)c2ccc(C)cc2)[C@H]1CC (stereo partly specified)	none (no result: eIF4H inh, PABP1 MLLE inh, PABP polyA inh)
O=C(COC(=O)c1ccc2c(c1)OCO2)Nc1ccccc1Cl	none (no result: eIF4H inh, PABP polyA inh)
COC(=O)C1=C(C)NC(=O)/C1=C\c1cccs1	none
CCCc1n(CC(O)COC2CCCCC2)c2ccccc2[n+]1C (stereo unspecified)	PABP polyA inh active
CCOC(=O)c1c(C)[nH]c(C)c1C(=O)COC(=O)c1nn(CC)c(=O)c2ccccc12	none (no result: eIF4H inh, PABP polyA inh)
COc1ccc2c(c1)c(=O)oc1cc(OCC(=O)NC3CC3)ccc12	none
CC(=O)N=c1c(C#N)cc2c(=O)n3cccc(C)c3nc2n1Cc1ccco1	eIF4H inh 71.5, PABP polyA inh active
c1ccc(C2Nc3cccc4cccc(c34)N2)cc1	eIF4H inh 86.1, PABP polyA inh active
Cc1ccccc1-c1noc(-c2cccs2)n1	SKN-1 inh 88
CCCCC(=O)c1ccc(O)cc1	none
O=C(CCCc1ccccc1)Nc1ccccn1	PABP polyA inh active
O=C(/C=C\Nc1ccccn1)c1ccc(Cl)cc1	SKN-1 inh 41
S=C(NCc1ccccn1)Nc1ccc(Br)cc1Cl	PABP1 MLLE inh 38.8
O=C(O)c1ccc(CNc2ccccc2C(=O)O)cc1	eIF4H inh 77.4, PABP polyA inh active
c1csc(C2Nc3cccc4cccc(c34)N2)c1	eIF4H inh inconclusive, PABP1 MLLE inh 40.5, PABP polyA inh inconclusive
c1cc(-c2ccoc2)n2ccnc2c1	PABP1 MLLE inh 47 (no result: eIF4H inh, PABP polyA inh)
Cc1cc2ccccc2n1CCNC(=O)c1ccccc1	SKN-1 inh 47.8
COC(=O)CCCC1=CC2=CC(=O)C(C)(OC(=O)c3cccs3)C(=O)C2=CN1CCc1ccccn1 (stereo unspecified)	PABP polyA inh active
N#Cc1c(=O)c2nc(NCCCO)ncc2n2c(=O)c3ccccc3[nH]c12	eIF4H inh 78, PABP polyA inh active
Cc1ccc(NC(=O)c2ccc(F)cc2F)cc1	SKN-1 inh 40.9 (no result: eIF4H inh, PABP polyA inh)
COc1ccc(C(C)=O)cc1COC(=O)c1ccc(C)c(S(=O)(=O)N2CCOCC2)c1	none (no result: eIF4H inh, PABP polyA inh)
CCN(CC(=O)Nc1ccc(Br)cc1)C(=O)c1nc2nc(C)cc(C)n2n1	none (no result: eIF4H inh, PABP polyA inh)
Cc1ccc2nc(C)c(CN3CCN(c4ccc([N+](=O)[O-])cc4Cl)CC3)n2c1	none
CCC(C(=O)OCC(=O)c1ccc(OC)cc1OC)c1ccccc1 (stereo unspecified)	none (no result: eIF4H inh, PABP polyA inh)
CCCOc1ccc(Cl)cc1/C=C1/C(=O)ON=C1C	none
CC(=O)Nc1ccc(NC(=O)C(C)OC(=O)CN2C(=O)C3CCCCC3C2=O)cc1 (stereo unspecified)	none (no result: eIF4H inh, PABP polyA inh)
O=[N+]([O-])c1ccc(N/N=C\c2ccccc2OCc2ccccc2)cc1	eIF4H inh 23, PABP polyA inh active
COc1ccc(NC(=S)N/N=C2\CC(C)(C)Oc3ccc(OC)cc32)cc1	PABP1 MLLE inh 37
CC1(c2ccc([N+](=O)[O-])cc2)Nc2ccccc2S1 (stereo unspecified)	PABP1 MLLE inh 42
COc1cc2c(cc1OC)C(c1ccccc1)N(C(=O)CCl)CC2 (stereo unspecified)	SKN-1 inh 33.7
Cc1ccc(NC(=O)CSc2nnc(-c3ccco3)c(-c3ccco3)n2)cc1	eIF4H inh 100.1, PABP polyA inh active
COCCCn1c(=N)c(C(N)=S)cc2c(=O)n3cccc(C)c3nc21	none (no result: eIF4H inh, PABP polyA inh)
Cc1c(Br)c(C(N)=O)nn1C	none
CCCCNC(=O)CN1C(=O)c2cccc(N)c2C1=O	eIF4H inh 85, PABP1 MLLE inh 39, PABP polyA inh active
O=C1CC(SCCc2nc3ccccc3[nH]2)C(=O)N1c1ccc(F)cc1 (stereo unspecified)	none
CCNC(=O)OCCC12CC3CC(CC(C3)C1)C2	PABP polyA inh active
CS(=O)(=O)N1CCN(C(=O)C(Sc2ccccc2)c2ccccc2)CC1 (stereo unspecified)	PABP1 MLLE inh 42.9
COc1ccc(O)c(N)c1	eIF4H inh 95.7, PABP polyA inh active (no result: SKN-1 inh, PABP1 MLLE inh, MT1-MMP act inh)
O=c1c2ccccc2c(C=NCc2ccccn2)c(O)n1-c1ccccc1	eIF4H inh 90, PABP polyA inh active
CCOc1cc(C2Nc3cccc4cccc(c34)N2)ccc1O	none
COC(CNC(=O)c1c[nH]c2ccc(S(=O)(=O)N(C)c3ccc(F)cc3)cc2c1=O)OC	none
Cc1ccc(NC(=O)c2cc(-c3ccco3)on2)cc1	none
COC(=O)c1cc2c(C)c(C)c3ccccn3c-2c1C(=O)OC	PABP1 MLLE inh 60
COc1ccc(NC(=S)N=Nc2c(O)[nH]c3ccccc23)cc1	PABP1 MLLE inh 41
O=C(Nc1ccccc1Oc1ccccc1)c1cccs1	SKN-1 inh 42
Cc1cc(C(=O)COC(=O)c2ccco2)c(C)n1Cc1ccco1	none
O=CNn1cnc2c(oc3nc(-c4ccccc4)cc(-c4ccco4)c32)c1=O	eIF4H inh 51
COc1ccc(NC(=O)C[C@H]2C(=O)N(C3CCCCC3)C[C@@H]2c2ccc(OC)cc2)cc1	none (no result: eIF4H inh, PABP polyA inh)
Oc1ccc(NC(=S)Nc2ccc(F)cc2)cc1	none
CN(C(=O)CN1C(=O)c2cccc(N)c2C1=O)C1CCCCC1	PABP1 MLLE inh 40 (no result: eIF4H inh, PABP polyA inh)
COC(=O)C1(C(=O)OC)c2ncccc2N(S(=O)(=O)c2ccc(C)cc2)C1CC(=O)c1ccccc1 (stereo unspecified)	none (no result: eIF4H inh, PABP1 MLLE inh, PABP polyA inh)
CCC/C(=N/NC(=O)c1csc(C)c1C)c1ccc(Cl)s1	eIF4H inh active
C=C(C)C(=O)Nc1cccc(C2=NOC3(C2)C[C@@H](C(N)=O)N(C(=O)c2ccc(OC)cc2)C3)c1 (stereo partly specified)	eIF4H inh 105.8, PABP polyA inh active
CCOc1ccc(-c2nc(N)ncc2Oc2ccccc2Br)c(O)c1	none
CC(=O)N1CCN(C(=O)c2cc(S(=O)(=O)N3CCCCC3)ccc2Cl)CC1	none (no result: eIF4H inh, PABP polyA inh)
